ChEMBL document CHEMBL1141689, “Synthesis and biological evaluation of 2-amino-3-(3',4',5'-trimethoxybenzoyl)-6-substituted-4,5,6,7-tetrahydrothieno[2,3-c]pyridine derivatives as antimitotic agents and inhibitors of tubulin polymerization” (Bioorg Med Chem Lett, 2008)

Key:
[1] = system: FM3A; assay: Antiproliferative activity against mouse FM3A cells; type: functional, cell-based
[2] = system: CCRF-CEM; assay: Antiproliferative activity against human CEM cells; type: cell-based
[3] = Antiproliferative activity against human Molt4/C8 cells; type: functional, cell-based; settings: MOLT-4
[4] = system: L1210; assay: Antiproliferative activity against mouse L1210 cells; type: functional, cell-based
[5] = system: K562; assay: Cell cycle arrest in human K562 cells assessed as accumulation at sub G0/G1 phase at 80 nM after 24 hrs using propidium iodide staining by flow cytometry; type: functional
Summary of the method: (§1)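 K562 leukaemia cells were cultured 24 h with compound or without compound as a control, then washed once in ice-cold PBS. They were resuspended at 1 × 10^6/mL in hypotonic propidium iodide (50 μg/mL) in 0.1% sodium citrate with 0.03% (v/v) Nonidet P-40 and incubated 30 min. DNA content was read by flow cytometry as single-parameter histograms, and cell-cycle phase distribution was modelled from them.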

[6] = system: K562; assay: Cell cycle arrest in human K562 cells assessed as accumulation at G2/M phase at 80 nM after 24 hrs using propidium iodide staining by flow cytometry; type: functional; summary of the method: as §1
[7] = system: K562; assay: Cell cycle arrest in human K562 cells assessed as accumulation at G0/G1 phase at 80 nM after 24 hrs using propidium iodide staining by flow cytometry; type: functional; summary of the method: as §1
[8] = system: K562; assay: Cell cycle arrest in human K562 cells assessed as accumulation at S phase at 80 nM after 24 hrs using propidium iodide staining by flow cytometry; type: functional; summary of the method: as §1
[9] = species: Bos taurus; assay: Displacement of [3H]colchicine from bovine brain tubulin at 1 uM
[10] = species: Bos taurus; assay: Displacement of [3H]colchicine from bovine brain tubulin at 5 uM
[11] = Inhibition of tubulin polymerization
[12] = system: K562; assay: Cell cycle arrest in human K562 cells assessed as accumulation at G0/G1 phase at 70 nM after 24 hrs using propidium iodide staining by flow cytometry; type: functional
[13] = system: K562; assay: Cell cycle arrest in human K562 cells assessed as accumulation at sub G0/G1 phase at 70 nM after 24 hrs using propidium iodide staining by flow cytometry; type: functional
[14] = system: K562; assay: Cell cycle arrest in human K562 cells assessed as accumulation at G2/M phase at 70 nM after 24 hrs using propidium iodide staining by flow cytometry; type: functional
[15] = system: K562; assay: Cell cycle arrest in human K562 cells assessed as accumulation at S phase at 70 nM after 24 hrs using propidium iodide staining by flow cytometry; type: functional
[16] = system: K562; assay: Cell cycle arrest in human K562 cells assessed as accumulation at G0/G1 phase at 500 nM after 24 hrs using propidium iodide staining by flow cytometry; type: functional; summary of the method: as §1
[17] = system: K562; assay: Cell cycle arrest in human K562 cells assessed as accumulation at G2/M phase at 500 nM after 24 hrs using propidium iodide staining by flow cytometry; type: functional; summary of the method: as §1
[18] = system: K562; assay: Cell cycle arrest in human K562 cells assessed as accumulation at S phase at 500 nM after 24 hrs using propidium iodide staining by flow cytometry; type: functional; summary of the method: as §1
[19] = system: K562; assay: Cell cycle arrest in human K562 cells assessed as accumulation at sub G0/G1 phase at 500 nM after 24 hrs using propidium iodide staining by flow cytometry; type: functional; summary of the method: as §1

COc1cc(C(=O)c2c(N)sc3c2CCN(C)C3)cc(OC)c1OC
IC50 [1]: > 10 µM | IC50 [2]: > 10 µM | IC50 [3]: > 10 µM | IC50 [4]: > 10 µM

COc1cc(C(=O)c2c(N)sc3c2CCN(C(=S)NC2CCCCC2)C3)cc(OC)c1OC
IC50 [1]: 1.4 µM | IC50 [3]: 0.75 µM | IC50 [4]: 1.1 µM

COc1cc(C(=O)c2c(N)sc3c2CCN(C(C)=O)C3)cc(OC)c1OC
IC50 [1]: 1.2 µM | IC50 [2]: 1.4 µM | IC50 [3]: 1.1 µM | IC50 [4]: 3.9 µM

COc1cc(C(=O)c2c(N)sc3c2CCN(C(=O)OCC(C)C)C3)cc(OC)c1OC
IC50 [1]: > 10 µM | IC50 [2]: > 10 µM | IC50 [3]: > 10 µM | IC50 [4]: > 10 µM

CCCOC(=O)N1CCc2c(sc(N)c2C(=O)c2cc(OC)c(OC)c(OC)c2)C1
IC50 [1]: 1.4 µM | IC50 [2]: 1.2 µM | IC50 [3]: 0.47 µM | IC50 [4]: 1.1 µM

COc1cc(C(=O)c2c(N)sc3c2CCN(C(=S)NC(C)(C)C)C3)cc(OC)c1OC
IC50 [1]: > 10 µM | IC50 [2]: > 10 µM | IC50 [3]: > 10 µM | IC50 [4]: > 10 µM

CCOC(=O)N1CCc2c(sc(N)c2C(=O)c2cc(OC)c(OC)c(OC)c2)C1
Activity [5]: 10% | IC50 [1]: 0.057 µM | Activity [6]: 40% | Activity [7]: 30% | IC50 [2]: 0.44 µM | IC50 [3]: 0.29 µM | Activity [8]: 30% | Activity [9]: 67% | Activity [10]: 82% | IC50 [11]: 0.6 µM | IC50 [4]: 0.095 µM

COC(=O)N1CCc2c(sc(N)c2C(=O)c2cc(OC)c(OC)c(OC)c2)C1
Activity [12]: 34% | IC50 [1]: 0.046 µM | Activity [13]: 11% | IC50 [2]: 0.09 µM | IC50 [3]: 0.045 µM | Activity [14]: 33% | Activity [15]: 33% | Activity [9]: 71% | Activity [10]: 84% | IC50 [11]: 0.6 µM | IC50 [4]: 0.025 µM

COc1cc(C(=O)c2c(N)sc3ccccc23)cc(OC)c1OC
IC50 [1]: 0.1 µM | IC50 [2]: 0.074 µM | IC50 [3]: 0.073 µM | Activity [9]: 25% | Activity [10]: 71% | IC50 [11]: 1.9 µM | IC50 [4]: 0.09 µM

COc1cc(C(=O)c2c(N)sc3c2CCN(C(=O)NCc2ccc(F)cc2)C3)cc(OC)c1OC
IC50 [1]: > 10 µM | IC50 [2]: > 10 µM | IC50 [3]: > 10 µM | IC50 [4]: > 10 µM

COc1cc(C(=O)c2c(N)sc3c2CCN(C(=O)NC2CCCCC2)C3)cc(OC)c1OC
IC50 [1]: > 10 µM | IC50 [2]: > 10 µM | IC50 [3]: > 10 µM | IC50 [4]: > 10 µM

COc1cc(C(=O)c2c(N)sc3c2CCN(C(=O)NC(C)C)C3)cc(OC)c1OC
IC50 [1]: > 10 µM | IC50 [2]: > 10 µM | IC50 [3]: > 10 µM | IC50 [4]: > 10 µM

CCNC(=S)N1CCc2c(sc(N)c2C(=O)c2cc(OC)c(OC)c(OC)c2)C1
IC50 [1]: 6.9 µM | IC50 [2]: 6.7 µM | IC50 [3]: 4.8 µM | IC50 [4]: 6.8 µM

CCCN1CCc2c(sc(N)c2C(=O)c2cc(OC)c(OC)c(OC)c2)C1
IC50 [1]: > 10 µM | IC50 [2]: > 10 µM | IC50 [3]: > 10 µM | IC50 [4]: > 10 µM

COc1ccc(/C=C\c2cc(OC)c(OC)c(OC)c2)cc1O [COMBRETASTATIN A4]
IC50 [3]: 0.0016 µM | Activity [9]: 90% | Activity [10]: 99%

COc1cc(C(=O)c2c(N)sc3c2CCN(C(=O)NCc2ccccc2)C3)cc(OC)c1OC
IC50 [1]: > 10 µM | IC50 [2]: > 10 µM | IC50 [3]: > 10 µM | IC50 [4]: > 10 µM

COc1cc(C(=O)c2c(N)sc3c2CCN(C(=O)OC(C)(C)C)C3)cc(OC)c1OC
IC50 [1]: > 10 µM | IC50 [2]: > 10 µM | IC50 [3]: > 10 µM | IC50 [4]: > 10 µM

CNC(=S)N1CCc2c(sc(N)c2C(=O)c2cc(OC)c(OC)c(OC)c2)C1
IC50 [1]: 2.8 µM | IC50 [2]: 1.8 µM | IC50 [3]: 1.6 µM | IC50 [4]: 4.9 µM

COc1cc(C(=O)c2c(N)sc3c2CCN(C(=O)Nc2ccccc2)C3)cc(OC)c1OC
IC50 [1]: > 10 µM | IC50 [2]: > 10 µM | IC50 [3]: > 10 µM | IC50 [4]: > 10 µM

CCCCNC(=O)N1CCc2c(sc(N)c2C(=O)c2cc(OC)c(OC)c(OC)c2)C1
IC50 [1]: > 10 µM | IC50 [2]: > 10 µM | IC50 [3]: > 10 µM | IC50 [4]: > 10 µM

COc1cc(C(=O)c2c(N)sc3c2CCN(C(=O)OCc2ccccc2)C3)cc(OC)c1OC
IC50 [1]: > 10 µM | IC50 [2]: 8.3 µM | IC50 [3]: 7.5 µM | IC50 [4]: > 10 µM

COc1cc(C(=O)c2c(N)sc3c2CCN(Cc2ccccc2)C3)cc(OC)c1OC
IC50 [1]: > 10 µM | IC50 [2]: > 10 µM | IC50 [3]: > 10 µM | IC50 [4]: > 10 µM

COc1cc(C(=O)c2c(N)sc3cnccc23)cc(OC)c1OC
IC50 [1]: 0.4 µM | Activity [16]: 19% | Activity [17]: 54% | Activity [18]: 27% | IC50 [2]: 1 µM | IC50 [3]: 0.34 µM | Activity [10]: 27% | Activity [19]: 14% | IC50 [4]: 0.37 µM

CCN1CCc2c(sc(N)c2C(=O)c2cc(OC)c(OC)c(OC)c2)C1
IC50 [1]: 1.9 µM | IC50 [2]: 1.7 µM | IC50 [3]: 1.8 µM | IC50 [4]: 2.1 µM

COc1cc(C(=O)c2c(N)sc3c2CCN(C(=O)Oc2ccccc2)C3)cc(OC)c1OC
IC50 [1]: > 10 µM | IC50 [2]: > 10 µM | IC50 [3]: > 10 µM | IC50 [4]: > 10 µM

COc1cc(C(=O)c2c(N)sc3c2CCN(C(=S)NC(C)C)C3)cc(OC)c1OC
IC50 [1]: > 10 µM | IC50 [2]: > 10 µM | IC50 [3]: > 10 µM | IC50 [4]: > 10 µM
